The source made the active and inactive calls. The rule behind the calls is not given here.
Assays:
[1] = molecular target: Voltage-gated potassium channel, KQT; KCNQ2(Kv7.2)/KCNQ3(Kv7.3) (Homo sapiens, UniProt O43525+O43526); assay: Activation of KCNQ2/Q3 expressed in CHO cells by atomic absorption Rb'+ efflux assay; format: cell-based
Summary of the method: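 CHO cells stably expressing KCNQ2/KCNQ3 were plated at 20,000 cells/well overnight at 37 °C. They were loaded 3 h in buffer containing 5.4 mM RbCl (pH 7.4), then washed three times with 5.4 mM KCl buffer. Compound was applied in 20 mM K+ depolarization buffer for 10 min. Supernatant Rb+ was read by flame atomic absorption at 780 nm against a 0–5 mg/l calibration. EC50 from n = 3.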

[2] = molecular target: T1, Voltage-gated potassium channel, KQT; KCNQ2(Kv7.2)/KCNQ3(Kv7.3) (Homo sapiens) (UniProt O43526+O43525); assay: Activation of human KCNQ2/Q3 expressed in CHO cells assessed as increase in channel current at -40 mV holding potential at 10 uM by whole cell patch-clamp assay; format: cell-based
Summary of the method: (§1)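 Perforated whole-cell patch clamp was run on CHO cells stably expressing KCNQ2/KCNQ3. Cells were held at −80 mV for 500 ms, stepped to −40 mV for 800 ms, then returned to −80 mV for 800 ms. The activation current and the deactivation tail current were measured, with a time course of current recorded at −40 mV.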

[3] = molecular target: T1, Voltage-gated potassium channel, KQT; KCNQ2(Kv7.2)/KCNQ3(Kv7.3) (Homo sapiens); assay: Activation of human KCNQ2/Q3 expressed in CHO cells held at -80 mV for 500 ms followed by depolarized to -40 mV for 800 ms followed by 800 ms pulse-back to -80 mV assessed as increase in both activation and deactivation tail current at 10 uM by whole cell patch-clamp assay
[4] = molecular target: T1, Voltage-gated potassium channel, KQT; KCNQ2(Kv7.2)/KCNQ3(Kv7.3) (Homo sapiens); assay: Activation of KCNQ2/Q3 expressed in CHO cells at 100 uM by atomic absorption Rb'+ efflux assay; format: cell-based
Summary of the method: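 Stable KCNQ2/KCNQ3 CHO cells were Rb+-loaded 3 h at 37 °C and washed. Compound was given once at a single screening concentration in 20 mM K+ depolarization buffer for 10 min. Supernatant Rb+ was measured by flame atomic absorption at 780 nm. A rubidium response under 15% of control was scored as no activity.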

[5] = Selectivity ratio of EC50 for KCNQ1 to KCNQ2/Q3 by atomic absorption Rb'+ efflux assay
[6] = molecular target: T2, Potassium voltage-gated channel subfamily KQT member 1 (Homo sapiens, UniProt P51787); assay: Activation of KCNQ1 expressed in HEK293 cells by atomic absorption Rb'+ efflux assay; format: cell-based
T2 sequence (P51787 whole entry): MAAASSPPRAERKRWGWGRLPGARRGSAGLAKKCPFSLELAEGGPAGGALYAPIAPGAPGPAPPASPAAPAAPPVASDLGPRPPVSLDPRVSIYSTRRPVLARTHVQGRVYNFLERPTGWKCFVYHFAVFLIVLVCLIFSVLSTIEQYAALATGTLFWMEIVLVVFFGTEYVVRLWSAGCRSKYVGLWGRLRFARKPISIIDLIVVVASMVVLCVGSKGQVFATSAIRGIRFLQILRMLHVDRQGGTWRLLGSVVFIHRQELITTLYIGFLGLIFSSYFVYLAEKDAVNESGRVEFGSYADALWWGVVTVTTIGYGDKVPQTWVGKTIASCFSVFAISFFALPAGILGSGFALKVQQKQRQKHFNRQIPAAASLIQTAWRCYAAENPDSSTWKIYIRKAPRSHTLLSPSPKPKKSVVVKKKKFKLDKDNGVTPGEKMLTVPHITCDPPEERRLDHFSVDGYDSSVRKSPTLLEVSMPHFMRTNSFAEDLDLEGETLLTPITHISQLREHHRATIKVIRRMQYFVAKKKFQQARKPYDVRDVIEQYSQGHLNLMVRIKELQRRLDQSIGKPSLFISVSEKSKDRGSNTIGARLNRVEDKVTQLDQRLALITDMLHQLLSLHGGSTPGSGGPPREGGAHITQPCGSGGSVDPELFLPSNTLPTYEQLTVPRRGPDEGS
Summary of the method: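 HEK293 cells stably expressing KCNQ1 (G418 selection) were plated at 20,000 cells/well overnight. They were loaded 3 h with 5.4 mM RbCl buffer at 37 °C and washed. Compound was applied in 20 mM K+ depolarization buffer for 10 min. Supernatant Rb+ was measured by flame atomic absorption at 780 nm. EC50 from n = 3.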

[7] = molecular target: T1, Voltage-gated potassium channel, KQT; KCNQ2(Kv7.2)/KCNQ3(Kv7.3) (Homo sapiens); assay: Activation of human KCNQ2/Q3 expressed in CHO cells assessed as increase in channel current at -40 mV holding potential at 100 uM by whole cell patch-clamp assay; format: cell-based; summary of the method: as §1
[8] = molecular target: T1, Voltage-gated potassium channel, KQT; KCNQ2(Kv7.2)/KCNQ3(Kv7.3) (Homo sapiens); assay: Activation of human KCNQ2/Q3 expressed in CHO cells held at -80 mV for 500 ms followed by depolarized to -40 mV for 800 ms followed by 800 ms pulse-back to -80 mV assessed as increase in both activation and deactivation tail current at 100 uM by whole cell patch-clamp assay

Voltage-gated potassium channel, KQT; KCNQ2(Kv7.2)/KCNQ3(Kv7.3), sequence (O43526 whole entry): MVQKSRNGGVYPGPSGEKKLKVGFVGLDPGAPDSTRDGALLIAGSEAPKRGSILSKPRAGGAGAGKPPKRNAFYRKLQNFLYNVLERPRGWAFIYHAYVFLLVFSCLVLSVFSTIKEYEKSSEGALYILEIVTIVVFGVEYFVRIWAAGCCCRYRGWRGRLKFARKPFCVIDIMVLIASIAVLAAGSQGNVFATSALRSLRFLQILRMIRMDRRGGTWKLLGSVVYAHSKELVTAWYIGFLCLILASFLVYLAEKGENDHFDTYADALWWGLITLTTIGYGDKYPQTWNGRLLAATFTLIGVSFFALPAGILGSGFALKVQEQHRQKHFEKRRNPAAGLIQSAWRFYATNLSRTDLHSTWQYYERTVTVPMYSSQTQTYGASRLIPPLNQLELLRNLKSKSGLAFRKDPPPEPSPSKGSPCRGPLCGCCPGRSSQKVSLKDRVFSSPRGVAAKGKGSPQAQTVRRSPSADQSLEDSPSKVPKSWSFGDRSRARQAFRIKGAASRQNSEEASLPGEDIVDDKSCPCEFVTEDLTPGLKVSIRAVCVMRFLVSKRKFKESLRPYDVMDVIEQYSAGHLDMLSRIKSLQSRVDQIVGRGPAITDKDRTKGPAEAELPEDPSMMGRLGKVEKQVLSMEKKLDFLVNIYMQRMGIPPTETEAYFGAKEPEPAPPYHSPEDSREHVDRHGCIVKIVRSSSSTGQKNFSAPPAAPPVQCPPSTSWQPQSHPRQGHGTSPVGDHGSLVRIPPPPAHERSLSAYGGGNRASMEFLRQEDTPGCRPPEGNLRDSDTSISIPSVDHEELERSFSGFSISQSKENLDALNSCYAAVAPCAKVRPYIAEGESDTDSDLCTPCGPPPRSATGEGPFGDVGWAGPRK
Voltage-gated potassium channel, KQT; KCNQ2(Kv7.2)/KCNQ3(Kv7.3), sequence (O43525 whole entry): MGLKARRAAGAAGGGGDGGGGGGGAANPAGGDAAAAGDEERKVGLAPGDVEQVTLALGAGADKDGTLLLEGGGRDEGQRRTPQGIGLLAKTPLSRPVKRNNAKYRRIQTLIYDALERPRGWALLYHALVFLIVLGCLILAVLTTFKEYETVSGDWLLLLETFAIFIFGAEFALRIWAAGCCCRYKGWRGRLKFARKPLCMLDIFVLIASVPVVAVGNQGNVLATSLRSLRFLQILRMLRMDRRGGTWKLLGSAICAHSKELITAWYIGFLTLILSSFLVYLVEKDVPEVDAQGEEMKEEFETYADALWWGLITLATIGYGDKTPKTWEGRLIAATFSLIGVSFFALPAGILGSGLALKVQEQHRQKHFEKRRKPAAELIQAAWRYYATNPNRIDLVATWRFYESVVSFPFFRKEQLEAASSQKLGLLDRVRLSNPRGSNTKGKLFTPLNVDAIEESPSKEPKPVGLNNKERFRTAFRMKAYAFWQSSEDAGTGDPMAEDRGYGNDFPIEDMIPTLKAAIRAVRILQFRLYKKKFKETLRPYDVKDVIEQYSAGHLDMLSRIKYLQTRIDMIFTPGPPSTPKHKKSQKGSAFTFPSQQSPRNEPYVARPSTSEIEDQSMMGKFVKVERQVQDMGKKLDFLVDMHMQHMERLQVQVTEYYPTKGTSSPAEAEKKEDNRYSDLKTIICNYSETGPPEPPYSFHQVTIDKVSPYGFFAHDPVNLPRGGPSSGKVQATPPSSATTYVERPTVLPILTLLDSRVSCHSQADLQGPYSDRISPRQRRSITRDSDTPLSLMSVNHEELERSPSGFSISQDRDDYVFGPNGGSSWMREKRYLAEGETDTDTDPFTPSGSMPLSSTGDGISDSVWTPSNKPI

Row | SMILES | EC50 [1] | other results
1 | O=c1cc(C(F)F)[nH]c2c(-c3ccccc3)c(C(F)(F)F)nn12 | 4.29 µM | –
2 | O=c1cc(-c2cc(F)c(Cl)nc2Cl)[nH]c2c(-c3cccc4ccccc34)c(C(F)(F)F)nn12 | 0.15 µM | Activity [2]: Active; Activity [3]: Active
3 | O=c1cc(CN2CCCCC2)[nH]c2c(-c3ccccc3)c(C(F)(F)F)nn12 | – | Activity [4]: inactive
4 | O=c1cc(CCl)[nH]c2c(-c3cccc4ccccc34)c(C(F)(F)F)nn12 | 1.25 µM | –
5 | O=c1cc(-c2cc(F)c(Cl)nc2Cl)[nH]c2c(-c3ccccc3)c(C(F)(F)F)nn12 | 0.06 µM | Activity [2]: Active; Activity [3]: Active; Ratio EC50 [5]: 800; EC50 [6]: 49.3 µM
6 | O=c1cc(C(F)(F)F)[nH]c2c(-c3ccccc3)c(C(F)(F)F)nn12 | 1.46 µM | Activity [7]: Active; Activity [8]: Active
7 | Oc1cc(-c2ccccc2)nc2c(-c3ccccc3)c(C(F)(F)F)nn12 | – | Activity [4]: inactive
8 | CC(C)(C)c1cc(=O)n2nc(C(F)(F)F)c(-c3cccc4ccccc34)c2[nH]1 | 19.3 µM | –
9 | CCOC(=O)c1c(C(F)(F)F)nn2c(=O)cc(CCl)[nH]c12 | – | Activity [4]: inactive
10 | O=c1cc(C(F)(F)F)[nH]c2c(-c3ccccc3)cnn12 | – | Activity [4]: inactive
11 | Cc1cc(O)n2nc(C(F)(F)F)c(-c3ccccc3)c2n1 | – | Activity [4]: inactive
12 | CC(C)(C)c1cc(=O)n2nc(C(F)(F)F)c(-c3ccccc3)c2[nH]1 | 6.19 µM | –
13 | COc1ccc(-c2c(C(F)(F)F)nn3c(=O)cc(-c4cc(F)c(Cl)nc4Cl)[nH]c23)cc1OC | 0.23 µM | –
14 | O=c1cc(-c2cccc([N+](=O)[O-])c2)[nH]c2c(-c3ccccc3)c(C(F)(F)F)nn12 | 0.57 µM | –
15 | CCOC(=O)Nc1ccc(NCc2ccc(F)cc2)cc1N [EZOGABINE] | 0.43 µM | Activity [2]: Active
16 | O=c1cc(-c2cccc([N+](=O)[O-])c2)[nH]c2c(-c3cccs3)c(C(F)(F)F)nn12 | 0.58 µM | –
17 | O=c1cc(-c2cc(F)c(F)c(F)c2F)[nH]c2c(-c3ccccc3)c(C(F)(F)F)nn12 | 0.6 µM | –
18 | O=c1cc(CCl)[nH]c2c(-c3ccccc3)c(C(F)(F)F)nn12 | 2.27 µM | Activity [7]: Active; Activity [8]: Active
19 | O=c1cc(C(F)(F)F)[nH]c2c(-c3ccc(Cl)cc3)c(C(F)(F)F)nn12 | 2.06 µM | –
20 | COc1ccc(-c2cc(=O)n3nc(C(F)(F)F)c(-c4ccccc4)c3[nH]2)cc1 | 1.93 µM | –
21 | O=c1cc(C(F)(F)F)[nH]c2c(-c3c[nH]c4ccccc34)c(C(F)(F)F)nn12 | – | Activity [4]: inactive
22 | O=c1cc(C(F)(F)F)[nH]c2c(-c3cccc4ccccc34)c(C(F)(F)F)nn12 | 4.98 µM | –
23 | Cc1nn2c(=O)cc(CCl)[nH]c2c1-c1ccccc1 | – | Activity [4]: inactive
24 | O=c1cc(CCl)[nH]c2c(-c3ccc(Cl)cc3)c(C(F)(F)F)nn12 | 2.33 µM | –
25 | O=c1cc(-c2cc(F)c(F)cc2F)[nH]c2c(-c3ccc(Cl)cc3)c(C(F)(F)F)nn12 | 0.21 µM | –
26 | O=c1cc(-c2cc(F)c(F)c(F)c2F)[nH]c2c(-c3cccs3)c(C(F)(F)F)nn12 | 0.16 µM | –
